PMC10864903 (Heliyon, 2024)
≈ marks a conversion by molar mass, not a printed value.

How the values were obtained:
[1] = tested on: E. coli; test: Minimal inhibitory concentration, E. coli; assay type: cell-based; details: Escherichia coli, read-out: Minimal Inhibitory Concentration (MIC), E. coli
[2] = tested on: MTCC-96 (Staphylococcus aureus); test: Agar-disc diffusion, S. aureus; assay type: cell-based; details: MTCC96, read-out: Diameter of Growth Inhibition Zone, S. aureus
[3] = tested on: S. aureus; test: Minimal inhibitory concentration, S. aureus; assay type: cell-based; details: Staphylococcus aureus, read-out: Minimal Inhibitory Concentration (MIC), S. aureus
How it was run: (§1)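 Agar disc diffusion against bacterial strains, following a previously reported method. Strains were P. aeruginosa MTCC-2453 and S. aureus MTCC-96. Test compounds were anthraquinone-linked coumarins. MIC was reported in µg/mL.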

[4] = tested on: recultured (Enterobacter aerogenes); test: Agar-disc diffusion, E. aerogenes; assay type: cell-based; details: Klebsiella aerogenes, read-out: Diameter of Growth Inhibition Zone, E. aerogenes
[5] = tested on: MTCC-1306 (Bacillus cereus); test: Agar-disc diffusion, B. cereus; assay type: cell-based; details: MTCC1306, read-out: Diameter of Growth Inhibition Zone, B. cereus
[6] = tested on: MTCC-739 (Escherichia coli); test: Agar-disc diffusion, E. coli; assay type: cell-based; details: MTCC739, read-out: Diameter of Growth Inhibition Zone, E. coli
[7] = tested on: P. aeruginosa; test: Minimal inhibitory concentration, P. aeruginosa; assay type: cell-based; details: Pseudomonas aeruginosa, read-out: Minimal Inhibitory Concentration (MIC), P. aeruginosa
How it was run: as §1

[8] = tested on: B. cereus; test: Minimal inhibitory concentration, B. cereus; assay type: cell-based; details: Bacillus cereus, read-out: Minimal Inhibitory Concentration (MIC), B. cereus
[9] = tested on: MTCC-2453 (Pseudomonas aeruginosa); test: Agar-disc diffusion, P. aeruginosa; assay type: cell-based; details: MTCC2453, read-out: Diameter of Growth Inhibition Zone, P. aeruginosa
[10] = tested on: Tyrosinase from mushrooms; test: Mushroom tyrosinase inhibition, L-dopa as substrate; assay type: biochemical; details: mean ± SD of three experiments

Compound	MIC [1] [µg/mL]	zone of inhibition at 100 µg/disc [2] [mm]	MIC [3] [µg/mL]	zone of inhibition at 100 µg/disc [4] [mm]	zone of inhibition at 100 µg/disc [5] [mm]	zone of inhibition at 100 µg/disc [6] [mm]	MIC [7] [µg/mL]	MIC [8] [µg/mL]	zone of inhibition at 100 µg/disc [9] [mm]	Tyrosinase inhibitory activity (%) at 25 μg/mL ([10]; 25 μg/mL) [%]	Tyrosinase inhibitory activity (%) at 50 μg/mL ([10]; 50 μg/mL) [%]	Tyrosinase inhibitory activity (%) at 100 μg/mL ([10]; 100 μg/mL) [%]
O=C(O)c1cn(C2CC2)c2cc(N3CCNCC3)c(F)cc2c1=O [Ciprofloxacin, ciprofloxacin]	0.5 (≈ 1.51 µM)	25	1 (≈ 3.02 µM)	30	22	27	1 (≈ 3.02 µM)	2 (≈ 6.04 µM)	26	–	–	–
O=c1cc(CO)occ1O [Kojic acid, kojic acid]	–	–	–	–	–	–	–	–	–	55.67 ± 0.12	68.62 ± 0.32	85.54 ± 0.23
